Experimental data: ChEMBL document CHEMBL1133101, “7-Methyl-6,7,8,9,14,15-hexahydro-5H-benz[d]indolo[2,3-g]azecine: a new heterocyclic system and a new lead compound for dopamine receptor antagonists” (J Med Chem, 2000)

Key:
[1] = molecular target: T1, Adenosine receptor A1 (Homo sapiens) (UniProt P30542); assay: Percent decrease in adenosine-A1-receptor binding using CPDPX; set-up: scale not given: the % may be the effect or the level left
T1 sequence (whole entry): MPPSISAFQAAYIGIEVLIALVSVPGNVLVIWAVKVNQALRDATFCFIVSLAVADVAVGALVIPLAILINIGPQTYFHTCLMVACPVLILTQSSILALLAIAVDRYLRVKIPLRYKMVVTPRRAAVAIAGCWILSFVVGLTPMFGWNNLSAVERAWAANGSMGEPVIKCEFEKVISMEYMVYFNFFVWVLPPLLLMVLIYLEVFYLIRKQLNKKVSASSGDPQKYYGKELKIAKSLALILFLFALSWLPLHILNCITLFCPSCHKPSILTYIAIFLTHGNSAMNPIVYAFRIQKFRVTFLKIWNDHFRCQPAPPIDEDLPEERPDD
Outline: (§1)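 Preliminary screen of receptors isolated from rat or pig tissues, run with minor changes to standard procedures. Each compound was tested at a single fixed concentration for each receptor. The read-out was the percent decrease in binding of the named radioligand.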

[2] = molecular target: Adrenergic receptor alpha-1 (Homo sapiens) (UniProt P35348+P25100+P35368); assay: Percent decrease in Alpha-1 adrenergic receptor binding using prazosin; assay type: protein assay; outline: as §1
[3] = molecular target: T2, Muscarinic acetylcholine receptor M1 (Homo sapiens) (UniProt P11229); assay: Percent decrease of Muscarinic acetylcholine receptor M1 binding using pirenzepine; set-up: scale not given: the % may be the effect or the level left; outline: as §1
T2 sequence (whole entry): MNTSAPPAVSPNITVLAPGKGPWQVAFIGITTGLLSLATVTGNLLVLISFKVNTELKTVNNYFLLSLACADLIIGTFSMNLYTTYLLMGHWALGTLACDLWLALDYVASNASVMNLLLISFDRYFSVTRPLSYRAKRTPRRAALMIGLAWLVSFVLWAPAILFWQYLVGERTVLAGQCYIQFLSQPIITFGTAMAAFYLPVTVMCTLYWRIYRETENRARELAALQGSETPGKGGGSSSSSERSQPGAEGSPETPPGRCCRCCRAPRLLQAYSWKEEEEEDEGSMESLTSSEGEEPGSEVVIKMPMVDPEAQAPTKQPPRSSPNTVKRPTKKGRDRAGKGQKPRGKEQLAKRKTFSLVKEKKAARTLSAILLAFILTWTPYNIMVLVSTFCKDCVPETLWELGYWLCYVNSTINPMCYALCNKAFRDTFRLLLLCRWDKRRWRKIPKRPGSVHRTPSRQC

[4] = molecular target: T1, Adenosine receptor A1 (Homo sapiens); assay: Percent decrease in Adenosine A1 receptor binding using CPDPX; set-up: scale not given: the % may be the effect or the level left
[5] = molecular target: Glutamate receptor ionotropic AMPA (Homo sapiens) (UniProt P48058+P42263+P42262+P42261); assay: Percent decrease in Quisqualate receptor binding using AMPA; assay type: protein-complex assay; set-up: scale not given: the % may be the effect or the level left; outline: as §1
[6] = molecular target: Serotonin 2 (5-HT2) receptor (Rattus norvegicus, UniProt P30994+P08909+P14842); assay: Binding affinity against 5-hydroxytryptamine 2 receptor in rat striatum using [3H]-RP62203; assay type: tissue-based
[7] = molecular target: D(2) dopamine receptor (Rattus norvegicus, UniProt P61169); assay: Binding affinity against Dopamine receptor D2 of rat striatal mambranes using [3H]spiperone
Sequence of D(2) dopamine receptor (P61169 whole entry): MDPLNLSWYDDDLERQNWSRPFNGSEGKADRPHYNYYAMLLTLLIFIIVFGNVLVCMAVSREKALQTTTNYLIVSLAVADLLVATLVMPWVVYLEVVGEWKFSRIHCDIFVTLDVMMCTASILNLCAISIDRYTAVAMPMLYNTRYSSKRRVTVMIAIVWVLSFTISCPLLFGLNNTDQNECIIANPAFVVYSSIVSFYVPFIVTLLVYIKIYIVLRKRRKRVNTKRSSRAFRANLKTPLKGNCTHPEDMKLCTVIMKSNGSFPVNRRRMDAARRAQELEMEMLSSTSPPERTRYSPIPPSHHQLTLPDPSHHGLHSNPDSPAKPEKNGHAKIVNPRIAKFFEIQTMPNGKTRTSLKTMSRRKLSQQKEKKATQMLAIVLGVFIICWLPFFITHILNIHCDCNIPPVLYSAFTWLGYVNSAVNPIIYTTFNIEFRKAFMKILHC
Outline: (§2)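 Rat striatal receptor preparations were used, with [3H]SCH23390 for D1, [3H]spiperone for D2 and [3H]RP62203 for 5-HT2. Ki ([…]) was derived from competitive displacement of the radioligand, with n = 3–7.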

[8] = molecular target: D(1A) dopamine receptor (Rattus norvegicus, UniProt P18901); assay: Binding affinity against Dopamine receptor D1 of rat striatal receptor using [3H]SCH-23390; outline: as §2
Sequence of D(1A) dopamine receptor (P18901 whole entry): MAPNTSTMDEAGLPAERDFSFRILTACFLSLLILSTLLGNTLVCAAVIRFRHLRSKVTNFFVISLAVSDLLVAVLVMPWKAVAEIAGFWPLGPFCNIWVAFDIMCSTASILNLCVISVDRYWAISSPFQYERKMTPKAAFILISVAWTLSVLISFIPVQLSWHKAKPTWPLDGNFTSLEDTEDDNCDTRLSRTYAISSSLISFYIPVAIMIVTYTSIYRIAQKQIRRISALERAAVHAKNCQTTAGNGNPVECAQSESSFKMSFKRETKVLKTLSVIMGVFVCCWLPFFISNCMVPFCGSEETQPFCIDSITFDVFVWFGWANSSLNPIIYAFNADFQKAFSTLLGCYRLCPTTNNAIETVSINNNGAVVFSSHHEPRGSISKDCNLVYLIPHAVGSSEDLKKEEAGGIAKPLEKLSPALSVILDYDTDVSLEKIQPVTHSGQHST

[9] = molecular target: D(1A) dopamine receptor (Rattus norvegicus) (UniProt P18901); assay: Percent decrease of Dopamine receptor D1 binding using SCH-23390; set-up: scale not given: the % may be the effect or the level left
Sequence of D(1A) dopamine receptor (Rattus norvegicus) (P18901 whole entry, looked up): as the sequence (P18901 whole entry) above

Structure (SMILES)	Activity [1] [%]	Decrease [2] [%]	Activity [3] [%]	Activity [4] [%]	Activity [5] [%]	Ki [6] [nM]	Ki [7] [nM]	Ki [8] [nM]	Activity [9] [%]
c1ccc2c(c1)CCN1CCc3c([nH]c4ccccc34)C21 (configuration not stated)	13	-82	-22						
COc1cc2c(cc1OC)C1c3[nH]c4ccccc4c3CCN1CC2 (configuration not stated)	26	-94	-11						
CN1CCc2ccccc2Cc2[nH]c3ccccc3c2CC1		-97	-9	5	-3	20	6	0.08	-99
c1ccc2c3c([nH]c2c1)C1c2[nH]c4ccccc4c2CCN1CC3	17	-88	-18						
